# Experimental data taken from ChEMBL document CHEMBL1121568, “A multifaceted approach to the study of the side-chain conformation in beta-lactamase-resistant penicillins” (J Med Chem, 1980).
# Target: T1, Beta-lactamase OXA-9 (Klebsiella aerogenes) (UniProt P0A3M4)
# T1 sequence (whole entry): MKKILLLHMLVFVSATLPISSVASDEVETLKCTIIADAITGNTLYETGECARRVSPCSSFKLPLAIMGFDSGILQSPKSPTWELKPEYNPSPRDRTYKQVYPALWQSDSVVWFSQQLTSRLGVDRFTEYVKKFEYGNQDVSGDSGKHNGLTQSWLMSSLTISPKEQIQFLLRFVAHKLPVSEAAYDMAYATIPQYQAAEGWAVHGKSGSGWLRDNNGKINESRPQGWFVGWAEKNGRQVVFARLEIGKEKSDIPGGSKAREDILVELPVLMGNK
# Test: Inhibition of beta-lactamase of Enterobacter aerogenes relative to oxacillin sulfoxide(=1)
# Summary of the method: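 Partially purified Enterobacter aerogenes β-lactamase at constant concentration in pH 8.5 phosphate buffer, 25 °C, hydrolysing cephalothin (2.6 × 10^-4 M). Inhibitors tested at 3.4 × 10^-7 to 8.5 × 10^-5 M. Initial hydrolysis rates with (v_i) and without (v) inhibitor followed by absorbance at 260 nm and estimated graphically. Ratio v/v_i expressed relative to a reference compound.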
row,SMILES,Relative inhibition
1,COC(=O)[C@@H]1N2C(=O)[C@@H](NC(=O)c3c(-c4ccccc4)noc3C)[C@H]2SC1(C)C,120
2,Cc1onc(-c2c(F)cccc2Cl)c1C(=O)N[C@@H]1C(=O)N2[C@@H]1SC(C)(C)[C@@H]2C(=O)O,5000
3,COC(=O)[C@@H]1N2C(=O)[C@@H](NC(=O)c3c(OC)cccc3OC)[C@H]2SC1(C)C,2
4,Cc1onc(-c2ccccc2Cl)c1C(=O)N[C@@H]1C(=O)N2[C@@H]1SC(C)(C)[C@@H]2C(=O)O,5000
5,COc1cccc(OC)c1C(=O)N[C@@H]1C(=O)N2[C@@H]1SC(C)(C)[C@@H]2C(=O)O,50
6,Cc1onc(-c2ccccc2Cl)c1C(=O)N[C@@H]1C(=O)N2[C@@H]1[S+]([O-])C(C)(C)[C@@H]2C(=O)O (stereo partly specified),370
7,Cc1onc(-c2ccccc2)c1C(=O)N[C@@H]1C(=O)N2[C@@H]1SC(C)(C)[C@@H]2C(=O)O,5000
8,COC(=O)[C@@H]1N2C(=O)[C@@H](NC(=O)c3c(-c4ccccc4Cl)noc3C)[C@H]2SC1(C)C,270
9,Cc1onc(-c2ccccc2)c1C(=O)N[C@@H]1C(=O)N2[C@@H]1[S+]([O-])C(C)(C)[C@@H]2C(=O)O (stereo partly specified),1
10,COC(=O)[C@@H]1N2C(=O)[C@@H](NC(=O)c3c(-c4c(Cl)cccc4Cl)noc3C)[C@H]2SC1(C)C,1500
11,Cc1onc(-c2c(Cl)cccc2Cl)c1C(=O)N[C@@H]1C(=O)N2[C@@H]1SC(C)(C)[C@@H]2C(=O)O,5000
